From ChEMBL document CHEMBL3112482, “Nonclassical antifolates, part 5. Benzodiazepine analogs as a new class of DHFR inhibitors: synthesis, antitumor testing and molecular modeling study” (Eur J Med Chem, 2014) come the findings set out here.

The structures appear in SMILES notation.

Holding throughout (format): functional
A short description of test [1]: Cytotoxicity against human breast cancer cells at 10 uM after 48 hrs. Conditions: Cancer cell lines. Put shortly: (§1)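 Single-dose primary screen in the NCI 60 human tumour cell line panel, run at the NCI facility. The panel covers nine subpanels: leukaemia, non-small cell lung, colon, CNS, melanoma, ovarian, renal, prostate and breast. Read-out was percent growth of treated cells, shown as a mean graph and reported as percent growth inhibition.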

Test [2] in a line: Cytotoxicity against human leukemia cells at 10 uM after 48 hrs. The note with it: Leukemia cell.
Test [3] can be described thus: Cytotoxicity against human renal cancer cells at 10 uM after 48 hrs. The note with it: Cancer cell lines.
The nature of test [4]: Cytotoxicity against human CNS cancer cells at 10 uM after 48 hrs. Conditions: Cancer cell lines.
Test [5] in a line: Cytotoxicity against human colon cancer cells at 10 uM after 48 hrs. The note with it: Cancer cell lines. In short, it runs like this: as §1
Test [6] is described as follows: Cytotoxicity against human prostate cancer cells at 10 uM after 48 hrs. The note with it: Cancer cell lines.
A short description of test [7]: Cytotoxicity against human melanoma cells at 10 uM after 48 hrs. Conditions: Melanoma cell. In short, it runs like this:
as §1

A short description of test [8]: Cytotoxicity against human non-small cell lung cancer cells at 10 uM after 48 hrs. The note with it: Cancer cell lines. Put shortly:
as §1

[9] abbreviates: read-out: LC50 (the source's name).

For orientation: GI50 means the concentration at which growth is held to half of that of the control. Low readings indicate more potent growth inhibition, high ones less potent growth inhibition. Usually TGI stands for the concentration at which net growth stops. The low end stands for greater sensitivity of the cells, the high end for lower sensitivity of the cells. Regarding `O=c1[nH]cc(F)c(=O)[nH]1` [FLUOROURACIL], the GI50 is 76.4 µM in test [1]; 45.6 µM in test [3]; 8.4 µM in test [5]; 22.7 µM in test [6]; 70.6 µM in test [7]; greater than 100 µM in test [8]. Further, the TGI in test [1], in test [2], in test [3], in test [4], in test [5] and in test [6] was greater than 100 µM in each case. The TGI in test [7] and in test [8] was greater than 100 µM each time. Further, the CC50 in test [3], in test [4] (setting [9]), in test [5] (setting [9]), in test [7] (setting [9]) and in test [8] (setting [9]) was greater than 100 µM throughout.
